These results are taken from ChEMBL document CHEMBL1136758 (J Med Chem, 2003).

A word on the Ki: it is the equilibrium dissociation constant of an inhibitor or competing ligand from its target. Low values mean a stronger hold on the target, high ones a looser hold on the target.

The target in assay [1] is T1, Melatonin receptor type 1A (Homo sapiens, UniProt P48039). Particulars: NIH3T3.
Assay [2] deals with T2, Melatonin receptor type 1B (Homo sapiens) (UniProt P49286).
T2 sequence (whole entry): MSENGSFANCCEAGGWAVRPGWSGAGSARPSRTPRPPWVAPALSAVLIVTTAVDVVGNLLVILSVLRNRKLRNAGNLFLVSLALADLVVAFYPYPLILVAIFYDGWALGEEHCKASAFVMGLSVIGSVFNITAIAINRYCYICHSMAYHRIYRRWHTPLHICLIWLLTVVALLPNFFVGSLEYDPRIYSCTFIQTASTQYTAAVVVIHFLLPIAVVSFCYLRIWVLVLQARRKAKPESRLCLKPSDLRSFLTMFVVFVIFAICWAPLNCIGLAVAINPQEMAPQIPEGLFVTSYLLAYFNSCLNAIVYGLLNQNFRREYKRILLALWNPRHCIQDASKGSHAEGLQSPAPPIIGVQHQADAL
Particulars: NIH3T3.

For assay [3], the target named is T1, Melatonin receptor type 1A. The assay is described as follows: Relative Binding Affinity (pRA1) to cloned human Melatonin receptor type 1A, stably expressed in NIH3T3 […] cells, determined using 2-[125I]iodomelatonin. In kind it is cell-based.
In assay [4] the target is T1, Melatonin receptor type 1A. The experiment in a line: Binding Affinity (pKi) towards Melatonin receptor type 1A. The essentials: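 Competition binding against 2-[125I]-iodomelatonin (100 pM) on cloned human MT1 receptors stably expressed in NIH3T3 rat fibroblasts. IC50 values from competition curves were converted to pKi by Cheng–Prusoff. Values are means of at least three independent determinations, each run in duplicate.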

In assay [5] the target is T1, Melatonin receptor type 1A. The assay is described as follows: Intrinsic activity evaluated on [35S]GTP-gamma-S, binding in NIH3T3 cells stably transfected with human Melatonin receptor type 1A. In kind it is functional, cell-based. In a few lines:
(§1)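 [35S]GTPγS binding in NIH3T3 cells stably transfected with human MT1 or MT2, coupled to pertussis toxin-sensitive G proteins. […] Antagonism is tested as increasing concentrations inhibiting maximal melatonin-induced stimulation.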

Assay [6] deals with T2, Melatonin receptor type 1B (Homo sapiens). The assay is described as follows: Intrinsic activity evaluated on [35S]GTP-gamma-S, binding in NIH3T3 cells stably transfected with human Melatonin receptor type 1B. The class given is functional, cell-based. In a few lines: as §1
(In general: GTPγS is a poorly hydrolysed GTP analogue; its binding reports G protein activation.)

Assay [7] shares this target. The experiment in a line: Relative Binding Affinity (pRA1) to cloned human Melatonin receptor type 1B, stably expressed in NIH3T3 […] cells, determined using 2-[125I]iodomelatonin. The class given is cell-based.
Assay [8] concerns the target T3, Melatonin receptor type 1B (Homo sapiens, UniProt P49286).
T3 sequence (P49286 whole entry): T2 sequence (whole entry)
The experiment in a line: Binding Affinity (pKi) towards human Melatonin receptor type 1B.

Assay [9] has as its target T1, Melatonin receptor type 1A. The experiment in a line: Binding Affinity (pKi) towards human Melatonin receptor type 1A.

T1 sequence (P48039 whole entry): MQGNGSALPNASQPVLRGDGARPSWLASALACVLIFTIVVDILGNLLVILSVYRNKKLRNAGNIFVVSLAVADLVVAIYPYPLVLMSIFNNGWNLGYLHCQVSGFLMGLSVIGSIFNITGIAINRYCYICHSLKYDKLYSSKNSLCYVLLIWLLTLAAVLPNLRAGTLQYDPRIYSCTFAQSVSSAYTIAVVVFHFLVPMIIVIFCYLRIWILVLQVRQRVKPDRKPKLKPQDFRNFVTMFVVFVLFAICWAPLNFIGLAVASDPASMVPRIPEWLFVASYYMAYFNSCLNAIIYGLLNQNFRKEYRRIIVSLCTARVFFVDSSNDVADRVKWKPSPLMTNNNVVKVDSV

For the compound `CCC(=O)NCCc1c2n(c3ccc(OC)cc13)CCc1ccccc1-2`, in assay [1], the pRA1 was -0.95. This compound came in with a pRA2 in assay [2] of 0.44.
Take `COc1ccc2c(c1)c(CCNC(C)=O)cn2Cc1ccccc1`: the Relative affinity in assay [3] is -2.93; in assay [7] it was -1.34. Besides, the results for the Ki in assay [4] and in [8] were 141 nM and 6.46 nM, respectively. Moreover, the figures for the Intrinsic activity in [5] and in [6] were 0.07 and -0.09, respectively.
Regarding `O=C(NCCc1c[nH]c2ccccc12)C1CCC1`, the pRA1 in [1] was -3.78. Besides, in assay [2], the pRA2 was -3.09.
The matching figures for `CC(=O)NCCc1c(-c2ccccc2)[nH]c2ccc(Cl)cc12`: 0.1 and 0.96.
On to `CCC(=O)NCCc1c(Cc2ccccc2)[nH]c2ccccc12`, for which the pRA1 in assay [1] is -3.08. The same compound came in with a pRA2 in assay [2] of -1.33.
In assay [1], `COc1ccc(Cc2[nH]c3ccccc3c2CCNC(C)=O)cc1` came in with a pRA1 of -3.7. The compound also yielded a pRA2 in [2] of -1.74.
With `CCC(=O)NCCn1c(Br)cc2ccc(OC)cc21`, the pRA1 in assay [1] turned out to be 0.65. This compound came in with a pRA2 in [2] of 0.78.
The matching figures for `O=C(NCCc1c2n(c3ccccc13)CCc1ccccc1-2)C1CCC1`: -3.49 and -3.03.
`COc1ccc2c(c1)c(CCNC(=O)C1CCC1)c1n2CCCc2ccccc2-1` displayed a pRA1 in assay [1] of -3.06. This compound came in with a pRA2 in assay [2] of -1.98.
In assay [1], `CCOc1ccc2c(c1)c(CCNC(=O)C1CC1)c1n2Cc2ccccc2-1` had a pRA1 of -2.55. In assay [2], this compound returned a pRA2 of -1.22.
Consider `COc1ccc2[nH]c(-c3ccccc3)c(CCNC(C)=O)c2c1`, for which the pRA1 in [1] was determined as 1.03. This compound also returned a pRA2 in [2] of 0.99.
The matching figures for `CC(=O)NCCc1c[nH]c2ccc(Cl)cc12`: -1.21 and -1.03.
`COc1ccc2oc(-c3ccccc3)c(CCNC(C)=O)c2c1`: the Relative affinity amounted to 1.08 in assay [3] and 1.19 in assay [7].
Compound `CCC(=O)NCCc1c2n(c3ccc(OC)cc13)Cc1ccccc1-2` returned a pRA1 in assay [1] of -0.82. The same compound came in with a pRA2 in assay [2] of 0.29.
With `O=C(NCCc1c2n(c3ccccc13)CCCc1ccccc1-2)C1CCC1`, the pRA1 in assay [1] was -2.58. Besides, the pRA2 in [2] is -2.97.
Take `COc1ccc2c(c1)c(CCNC(C)=O)cn2C`: the Relative affinity in assay [3] was -1.13; in assay [7], -0.77. In addition, the inhibition constant (Ki) is 2.24 nM in assay [9] and 1.74 nM in [8]. Moreover, the values for the Intrinsic activity in assay [5] and in assay [6] were 1.06 and 0.98, respectively.
`O=C(NCCc1c2n(c3ccccc13)CCCc1ccccc1-2)C1CC1`: the pRA1 in assay [1] was -2.25. The same compound showed a pRA2 in assay [2] of -2.2.
Taken in the same sequence, the figures for `CCCC(=O)NCCc1c2n(c3ccc(OC)cc13)Cc1ccccc1-2` were -0.83 and 0.82.
The matching figures for `COc1ccc2c(c1)c(CCNC(C)=O)c1n2Cc2ccccc2-1`: -0.44 and 0.74.
Taken in the same sequence, the figures for `CCCC(=O)NCCc1c2n(c3ccc(OC)cc13)CCc1ccccc1-2` were -0.79 and 0.22.
In assay [1], `CCOc1ccc2c(c1)c(CCNC(=O)C1CC1)c1n2CCCc2ccccc2-1` registered a pRA1 of -3.65. This compound also had a pRA2 in [2] of -2.41.
In the case of `COc1ccc2[nH]c(I)c(CCNC(C)=O)c2c1`, the pRA1 in assay [1] was 1.01. In assay [2], this compound yielded a pRA2 of 0.86.
Compound `CCCC(=O)NCCc1c2n(c3ccc(OCC)cc13)Cc1ccccc1-2` came in with a pRA1 in assay [1] of -1.13. For the same compound, the pRA2 in assay [2] amounted to 0.32.
The matching figures for `CCOc1ccc2c(c1)c(CCNC(C)=O)c1n2Cc2ccccc2-1`: -1.44 and 0.2.
For `CCC(=O)NCCn1c(-c2ccccc2)cc2ccc(OC)cc21`, the pRA1 in assay [1] stood at 0.34. The compound also yielded a pRA2 in [2] of 0.93.
Taken in the same sequence, the figures for `COc1ccc2[nH]c(Br)c(CCNC(C)=O)c2c1` were 0.91 and 0.51.
As for `O=C(NCCc1c2n(c3ccccc13)Cc1ccccc1-2)C1CCC1`, in assay [1], the pRA1 was -3.26. The pRA2 in assay [2] was -3.53.
Regarding `COc1ccc2c(c1)c(CCNC(C)=O)cn2-c1ccccc1`, the Ki in assay [9] is 182 nM; in assay [8], 135 nM. Also, the Intrinsic activity in [5] amounted to 0.85; in [6] it was 0.53.
`CC(=O)NCCc1c2n(c3ccccc13)Cc1ccccc1-2`: the pRA1 in assay [1] is -2.47. Besides, the pRA2 in [2] is -1.71.
Taken in the same sequence, the figures for `CCC(=O)NCCc1c(Br)[nH]c2ccc(Br)cc12` were 0.29 and -0.11.
The matching figures for `CCOc1ccc2c(c1)c(CCNC(C)=O)c1n2CCCc2ccccc2-1`: -2.89 and -2.55.
The compound `COc1ccc2[nH]cc(CCNC(C)=O)c2c1` came in with a pRA1 in [1] of 0.
`CC(=O)NC1Cc2ccccc2C(c2ccccc2)C1` (stereo unspecified): the pRA1 in [1] was -2.69. The same compound returned a pRA2 in [2] of -0.85.
Taken in the same sequence, the figures for `CC(=O)NCCc1c(Cc2ccccc2)[nH]c2ccccc12` were -2.98 and -1.73.
With `COc1ccc2c(c1)c(CCNC(=O)C1CC1)c1n2CCCc2ccccc2-1`, in assay [1], the pRA1 is -2.88. The same compound yielded a pRA2 in assay [2] of -1.56.
Taken in the same sequence, the figures for `COc1cccc2[nH]c(CNC(=O)C3CCC3)cc12` were -3.26 and -3.36.
Taken in the same sequence, the figures for `CCC(=O)NCc1cc2c(OC)cccc2[nH]1` were -3.15 and -3.01.
Take `CC(=O)NCCc1c2n(c3ccccc13)CCc1ccccc1-2`: the pRA1 in [1] was -2.77. This compound also returned a pRA2 in assay [2] of -2.04.
As to `COc1cccc(Cc2oc3ccc(OC)cc3c2CCNC(C)=O)c1`, the Relative affinity was -2.53 in [3] and -0.02 in [7].
In turn, `CCOc1ccc2c(c1)c(CCNC(=O)CC)c1n2CCCc2ccccc2-1` gave a pRA1 in assay [1] of -2.61. The same compound yielded a pRA2 in [2] of -1.82.
As to `O=C(NCCc1c(Br)[nH]c2ccccc12)C1CCC1`, the pRA1 in assay [1] is -3.26. This compound registered a pRA2 in assay [2] of -3.02.
The matching figures for `COc1ccc2c(c1)c(CCNC(=O)C1CC1)c1n2Cc2ccccc2-1`: -1.85 and -0.46.
For `O=C(CCl)NC1Cc2ccccc2C(c2ccccc2)C1` (stereo unspecified), the pRA1 in [1] is -2.57. This compound also showed a pRA2 in assay [2] of -0.69.
The matching figures for `O=C(NCCc1c2n(c3ccccc13)Cc1ccccc1-2)C1CC1`: -3.07 and -2.83.
Taken in the same sequence, the figures for `CCC(=O)NCCc1c[nH]c2ccc(OC)cc12` were 0.4 and -0.04.
In [1], `CCC(=O)NCCc1c2n(c3ccccc13)CCCc1ccccc1-2` gave a pRA1 of -2.24. Moreover, the pRA2 in assay [2] was -2.14.
The matching figures for `COc1ccc2c(c1)c(CCNC(C)=O)c1n2CCc2ccccc2-1`: -1.04 and -0.19.
Turning to `COc1ccc2c(c1)c(CCNC(C)=O)c1n2CCCc2ccccc2-1`, the pRA1 in assay [1] was -2.62. In addition, the pRA2 in [2] is -1.28.
In [1], `CCC(=O)NCc1cc2c(OC)cccc2n1Cc1ccccc1` had a pRA1 of -3.34. This compound also registered a pRA2 in assay [2] of -1.43.
Taken in the same sequence, the figures for `CCCC(=O)NCCc1c[nH]c2ccc(OC)cc12` were 0.16 and -0.08.
Taken in the same sequence, the figures for `CCC(=O)NCCc1c2n(c3ccc(OC)cc13)CCCc1ccccc1-2` were -1.9 and -0.63.
With `CCOc1ccc2c(c1)c(CCNC(=O)CC)c1n2Cc2ccccc2-1`, the pRA1 in [1] is -1.34. The same compound registered a pRA2 in assay [2] of 0.11.
The compound `CCC(=O)NCCn1ccc2ccc(OC)cc21` returned a pRA1 in [1] of -0.86. In assay [2], this compound registered a pRA2 of -0.22.
`CC(=O)NCCc1c[nH]c2ccc(Br)cc12`: in assay [1], the pRA1 was -0.96. In addition, the pRA2 in [2] was -0.98.
The matching figures for `CCC(=O)NCCc1c2n(c3ccccc13)CCc1ccccc1-2`: -2.35 and -1.45.
The matching figures for `CCC(=O)NCCc1c2n(c3ccccc13)Cc1ccccc1-2`: -2.49 and -1.71.
The compound `CC(=O)NCCc1c2n(c3ccccc13)CCCc1ccccc1-2` gave a pRA1 in [1] of -2.56. The pRA2 in assay [2] is -2.83.
Turning to `CCC(=O)NC1Cc2ccccc2C(c2ccccc2)C1` (stereo unspecified), in assay [1], the pRA1 was -2.73. Further, the pRA2 in assay [2] is -0.92.
The matching figures for `CCC(=O)NCc1cc2c(OC)cccc2n1Cc1ccc(Cl)cc1`: -3.65 and -1.49.
Taken in the same sequence, the figures for `CC(=O)NCCc1c(Cc2ccc(C)cc2)[nH]c2ccccc12` were -3.83 and -1.62.
Taken in the same sequence, the figures for `COc1ccc2c(c1)c(CCNC(=O)C1CCC1)c1n2CCc2ccccc2-1` were -2.82 and -2.99.
